From ChEMBL document CHEMBL2390941 (Bioorg Med Chem Lett, 2013)
Converted amounts (≈) assume the structure as drawn. The source made the active and inactive calls. The rule behind the calls is not given here.

Experiments:
[1] = system: HFF; test: Cytotoxicity against HFF after 72 hrs by WST-1 assay; type: cell-based; details: human
Summary of the method: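 Uninfected human foreskin fibroblast host cells were incubated with compounds for 72 h. Viability was then assessed by WST-1 staining. The effect of DMSO levels in the culture medium was assessed alongside.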

[2] = system: Plasmodium falciparum; test: Antiplasmodial activity against blood stage of drug-resistant Plasmodium falciparum TM91C235; type: functional
Summary of the method: (§1)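 Blood-stage parasites tested in a dose-response growth inhibition assay; values reported in ng/ml.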

[3] = molecular target: T1, Enoyl-acyl carrier reductase (Toxoplasma gondii, UniProt Q6UCJ9); test: Inhibition of Toxoplasma gondii enoyl acyl-carrier protein reductase
T1 sequence (Q6UCJ9 whole entry): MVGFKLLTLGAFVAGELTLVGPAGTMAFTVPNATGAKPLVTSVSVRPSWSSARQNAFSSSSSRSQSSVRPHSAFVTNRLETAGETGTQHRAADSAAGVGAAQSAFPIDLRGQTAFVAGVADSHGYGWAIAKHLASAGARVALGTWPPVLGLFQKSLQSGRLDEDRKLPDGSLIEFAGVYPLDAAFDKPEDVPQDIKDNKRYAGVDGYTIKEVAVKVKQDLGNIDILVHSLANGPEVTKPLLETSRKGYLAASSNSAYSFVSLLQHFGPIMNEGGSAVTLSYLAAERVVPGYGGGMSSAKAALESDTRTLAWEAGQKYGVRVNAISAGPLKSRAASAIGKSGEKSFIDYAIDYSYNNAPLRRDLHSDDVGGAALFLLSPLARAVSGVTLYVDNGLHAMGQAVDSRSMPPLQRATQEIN

[4] = system: Plasmodium falciparum; test: Antiplasmodial activity against blood stage of drug-sensitive Plasmodium falciparum D6; type: functional; summary of the method: as §1
[5] = molecular target: T2, Enoyl-acyl carrier reductase (Toxoplasma gondii) (UniProt Q6UCJ9); test: Inhibition of Toxoplasma gondii enoyl acyl-carrier protein reductase at 1 uM
T2 sequence (whole entry): T1 sequence (Q6UCJ9 whole entry)

[6] = system: Toxoplasma gondii; test: Antiparasitic activity against tachyzoite of Toxoplasma gondii RH expressing yellow fluorescent protein infected in human foreskin fibroblasts after 72 hrs by bacterial beta-galactosidase reporter gene assay; type: functional
[7] = system: Toxoplasma gondii; test: Antiparasitic activity against tachyzoite of Toxoplasma gondii RH expressing yellow fluorescent protein infected in human foreskin fibroblasts after 72 hrs by fluorescence assay

Row | SMILES | Activity [1] [µM] | Activity [2] | IC50 [3] [nM] | Activity [4] | inhibition [5] [%] | MIC50 [6] [µM] | MIC50 [7] [µM]
1 | CCCc1cc(-c2ccc(Oc3ccc(C#N)cc3O)c(Cl)c2)no1 | > 10 | inactive | 29 | > 2440 ng/mL | 94 | 4 (≈ 1.42 µg/mL) | –
2 | CCCc1cc(-c2ccc(Oc3ccc(CNC(=O)c4cc(C)on4)cc3O)c(Cl)c2)no1 | > 10 | – | 137 | >10000 ng/mL | 89 | – | 4 (≈ 1.87 µg/mL)
3 | Cc1cc(C(=O)NCc2ccc(Oc3ccc(Cl)cc3Cl)c(O)c2)no1 | – | – | 19 | – | – | – | –
4 | Oc1cc(Cl)ccc1Oc1ccc(Cl)cc1Cl [TRICLOSAN] | > 10 | inactive | – | inactive | 98 | – | 5 (≈ 1.45 µg/mL)
5 | N#Cc1ccc(Oc2ccc(-c3cc(CCO)on3)cc2Cl)c(O)c1 | > 10 | – | 34 | >10000 ng/mL | 94 | 8 (≈ 2.85 µg/mL) | –
